# This is a sample that favours compounds with a hit; in the whole collection about 1.7% have one here.
# Hck Nef HTS = human Hck-Nef kinase inhibition; hit rate 0.68% among 220,000; AID 463187; P08631; Recombinant Hck-YEEI plus Nef, Z-Lyte FRET kinase assay; inhibition, % at 20 µM;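 active = Hck-Nef kinase inhibition above about 50%, limit read from the data; inactive = inhibition below that limit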;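 note: 0% = DMSO with Hck plus Nef and 100% = Hck alone without Nef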
# Target sequence (P08631 whole entry, looked up): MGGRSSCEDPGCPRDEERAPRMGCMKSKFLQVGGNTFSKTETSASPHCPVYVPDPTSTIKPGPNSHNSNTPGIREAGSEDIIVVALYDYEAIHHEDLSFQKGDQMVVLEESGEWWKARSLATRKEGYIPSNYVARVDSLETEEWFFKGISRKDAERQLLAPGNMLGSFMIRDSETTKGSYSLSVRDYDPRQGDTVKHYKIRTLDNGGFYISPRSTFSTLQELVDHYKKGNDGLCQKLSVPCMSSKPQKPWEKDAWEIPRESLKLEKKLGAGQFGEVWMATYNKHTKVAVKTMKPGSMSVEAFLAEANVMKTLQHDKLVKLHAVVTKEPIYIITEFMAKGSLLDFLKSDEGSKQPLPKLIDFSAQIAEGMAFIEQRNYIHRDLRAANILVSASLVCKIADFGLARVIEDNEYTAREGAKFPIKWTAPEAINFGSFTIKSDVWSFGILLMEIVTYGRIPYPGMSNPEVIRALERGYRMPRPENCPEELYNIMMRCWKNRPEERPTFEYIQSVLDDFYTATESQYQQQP
# RanGTP-Impb inh = inhibitors of RanGTP-importin-beta interaction, primary screen, biochemical, FRET, CFP-Ran, YFP-importin-beta, homogeneous | cell-free CFP-Ran/YFP-importin-beta FRET ratio | inhibition, % (no concentration beside the values) | hit rate 1.1% among 300,000 | AID 2216;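 active = more than half of the replicate wells show a fall in the fluorescence ratio signal beyond about 16%, limit read from the data, passing the limit was not always enough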;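 note: 0% = DMSO wells and 100% = Ran loaded with GDP instead of GTP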
# Runt-CBFb FRET = blocks binding of human RUNX1 Runt domain to CBFb; hit rate 0.46% among 220,000; inhibition, % at 20 µM; Cerulean-Runt/Venus-CBFb FRET ratio 530/480, 1 h; Q01196+Q13951;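 active = inhibition over about 50% at 20 µM in the single-dose screen, limit read from the data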;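 note: 0% = DMSO wells and 100% = excess unlabeled CBFb competitor control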
#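 Measured by: fluorescence energy transfer, 422 nm excitation, 530/480 nm emission; test system: Cerulean-tagged RUNX1 Runt domain (FRET donor) fusion protein; buffer or medium: Tris pH 7.5 buffer with BSA; compound: one dose, 20 µM compound, 1% DMSO; times: two 1 h room-temperature incubations shielded from light; benchmarks: unlabeled CBFb 5 µM, positive control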
# Runt-SMMHC FRET = blocks binding of human RUNX1 Runt domain to CBFb-SMMHC; Q01196+Q13951; Cerulean-Runt/Venus-CBFb-SMMHC FRET ratio 530/480, 1 h; inhibition, % at 20 µM; hit rate 0.74% among 220,000;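 active = mean inhibition across duplicate retests at 20 µM reaching about 50%, limit read from the data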;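 note: 0% = DMSO wells and 100% = wells with excess untagged CBFb-SMMHC; inhibitors lower the FRET ratio by blocking Runt binding to CBFb-SMMHC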
# YIC counter = counter-screen: alters YIC FRET probe signal; shares compounds with RanGTP-Impb inh; Purified YIC probe, intramolecular FRET ratio YFP/CFP; IC50, µM; hit rate 40% among 1,000;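 active = fitted half-maximal inhibitory concentration no more than tenfold above the top dose tested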
# * = called active by the depositor; ? = inconclusive; nt = no result given.
SMILES,Hck Nef HTS,RanGTP-Impb inh,Runt-CBFb FRET,Runt-SMMHC FRET,YIC counter
Cc1ccc(C(=O)NC2CCS(=O)(=O)C2)cc1S(=O)(=O)N1CCCCCC1 (centres undefined),17,3,1,2,nt
COc1ccccc1CNC(=O)Cn1ccsc1=N,nt,20*,nt,nt,>50
COc1ccc(C2NC(=S)NC3=C2CCCC3=C2SCCS2)cc1 (centres undefined),20,18*,-5,-2,>50
O=C(O)c1cccc(Nc2c3ccccc3nc3ccccc23)c1,nt,20*,nt,nt,>50
CCCOC(=O)CSC1=C(C#N)C(c2ccccc2OC)C(C#N)C(=O)N1 (centres undefined),9,26*,3,1,>50
O=C(CSCC(=O)NC1CC1)Nc1ccccc1,1,40*,-1,-1,>50
O=C(COC(=O)CCc1nc2ccccc2s1)NC(=O)NCc1ccco1,29,?,-1,-5,nt
O=C1/C(=C/c2cccs2)Sc2ccccc21,6,19*,-1,-3,?
CSc1nc(NCc2ccco2)c2sc3nc(C(C)C)c4c(c3c2n1)CC(C)(C)OC4,0,3,-7,-9,nt
O=C(NC1CC1)c1ccc2c(Cl)c3c(nc2c1)CCCC3,22,17*,-4,0,>50
CCOC(=O)N1CCC(NC(=O)c2ccc3c(Cl)c4c(nc3c2)CCCC4)CC1,-6,nt,0,-12,nt
N#Cc1c(N)nc2c(c1-c1ccc(F)cc1)CCC2,8,21*,19,29,9.9*
Cc1cccc(C(=O)Nc2sc(C)c(-c3ccccc3)c2C#N)c1,-19,39*,3,4,>50
O=C(Cn1nnc(-c2ccncc2)n1)NCCc1ccccc1,1,18*,0,-4,>50
O=C(CCl)NCc1c(Cl)cccc1-n1cccc1,2,-11,-2,-8,nt
CCOC(=O)c1ccc(N2N=C(C)/C(=C/C=C/c3ccco3)C2=O)cc1,8,0,-4,-13,nt
COc1cc(NC2=CC(=O)CC(C)(C)C2)cc(OC)c1,1,2,2,-4,nt
Cc1c(C#N)c(NC(=O)CCl)n(Cc2ccc(F)cc2)c1C,-4,-6,0,0,nt
Nc1nc(N2CCOCC2)nc(N(c2ccccc2)c2ccccc2)n1,3,21*,2,1,>50
Cc1c(OCC(=O)OC(C)(C)C)ccc2c3c(c(=O)oc12)CCC3,0,5,-7,1,nt
CC(Oc1ccccc1)C(=O)N=C1SC2CS(=O)(=O)CC2N1Cc1ccccc1 (centres undefined),nt,1,nt,nt,nt
COc1cc2c(cc1OC)CN(Cc1cccs1)CC2,-4,18*,6,7,>50
Cc1cc(C)nc(N2CCC(C(=O)NNC(=O)c3ccc(Cl)cc3)CC2)n1,18,6,1,0,nt
CCn1c(=O)cc(SCC(=O)N2CCN(C)CC2)c2ccccc21,-16,0,2,0,nt
CCN(CC)S(=O)(=O)c1ccc(N2CCOCC2)c(NC(=O)c2ccc(C#N)cc2)c1,10,-2,-1,-2,nt
SMILES,Hck Nef HTS,RanGTP-Impb inh,Runt-CBFb FRET,Runt-SMMHC FRET,YIC counter
O=C(CCS(=O)(=O)c1ccccc1)Nc1cccc(-c2nc3ccccc3s2)c1,-1,4,-2,3,nt
N#C/C(=C(/O)CSc1ccccn1)c1nc2ccccc2s1,13,21*,7,-1,>50
CCc1nc(N)c(C#N)c(-c2ccc(F)cc2)c1C,0,23*,1,1,>50
CSc1nc(-c2ccc(Cl)cc2)c(C#N)c(=O)n1C,18,0,4,0,nt
CCCSc1nnc(-c2c[nH]c3ccccc23)n1CC,3,17*,1,4,>50
Fc1ccccc1N1CCN(c2nc3ccccc3n3nnnc23)CC1,-1,17*,13,22,27*
Cc1c(C#N)c(NC(=O)CCl)n(Cc2ccccc2)c1C,22,23*,-3,0,>50
COc1ccc(NS(=O)(=O)c2cccc(C(=O)N/N=C(\C)c3ccncc3)c2)cc1,6,-5,0,30,nt
CCc1ccc(C(=O)CSc2ncn[nH]2)cc1,1,18*,1,-3,>50
Cc1c(CC(=O)O)c(=O)oc2c(C)c3occ(-c4ccc(F)cc4)c3cc12,nt,24*,nt,nt,>50
CC(=O)c1ccc(NC(=O)CS(=O)(=O)c2cn(CC(=O)N3CCOCC3)c3ccccc23)cc1,nt,-6,nt,nt,nt
OCC1(Cc2cccc(Cl)c2)CCCN(Cc2ccc3cc(F)ccc3n2)C1 (centres undefined),-10,24*,-1,0,>50
COc1ccc(OC)c(Nc2c3ccccc3nc3ccccc23)c1,nt,32*,nt,nt,>50
O=C(O)C(=O)/C(=C\c1cccc(Cl)c1)c1ccc2ccccc2n1,28,-9,6,37,nt
Cc1cccc(C2=NN(c3ccc(Br)cc3)[C@@H](C(=O)N3CCOC3=O)[C@@H]2c2ccc(F)cc2)c1,1,18*,18,56,35*
CN(Cc1ccc(Cl)c(Cl)c1)C(=O)CN1C(=O)NC2(CCCC2)C1=O,nt,-2,nt,nt,nt
CCOC(=O)c1c(N)n(CCOC(=O)c2cccs2)c2nc3ccccc3nc12,28,23*,45,109*,37*
COc1ccc2cc(C#N)c(N3CCOCC3)nc2c1,nt,2,nt,nt,nt
COc1ccc(Oc2nc3c(C)cccn3c(=O)c2/C=C(\C#N)C(N)=O)cc1,30,22*,34,82*,6*
Cc1cccc(Oc2nc3ccccn3c(=O)c2/C=C(\C#N)C(=O)NC2CCS(=O)(=O)C2)c1C (centres undefined),nt,12,nt,nt,nt
CCCC12CN3CC(C)(CN(C1)C3c1ccc([N+](=O)[O-])o1)C2=O (centres undefined),2,-2,0,-5,nt
O=C(COc1ccc(S(=O)(=O)N2CCOCC2)cc1)NCCc1ccccc1,nt,-2,nt,nt,nt
COC(=O)c1ccc(S(=O)(=O)c2ccccc2)c(N)c1,-7,-2,6,9,nt
CCN1/C(=C2\SC(=S)N(Cc3ccccc3)C2=O)Sc2ccccc21,3,24*,-153,-27,>50
N#CC1=C(N)SC(N)=C(C#N)C1c1cccc(O)c1,4,22*,23,32,>50
SMILES,Hck Nef HTS,RanGTP-Impb inh,Runt-CBFb FRET,Runt-SMMHC FRET,YIC counter
O=Cc1ccc(N2Cc3ccccc3C2)cc1,nt,18*,nt,nt,>50
N=c1oc2ccccc2cc1-c1nc(-c2ccc(Cl)cc2)cs1,-1,17*,-46,-150,32*
CC(=O)Nc1ccc(NC(=O)CSc2nc(N)c(NC(=O)c3ccccc3F)c(=O)[nH]2)cc1,nt,2,nt,nt,nt
CC(C)(C)c1ccc(C(=O)NCCC(=O)NCc2cccs2)cc1,nt,4,nt,nt,nt
NC(=O)CSc1nccn1Cc1ccc(Cl)cc1,-18,2,4,-3,nt
Clc1ccc(-c2nnc3sc(-c4ccc(Br)o4)nn23)cc1,4,nt,2,5,nt
Cc1cc(C)c2[nH]c(=O)c(CN(CC3CCCO3)C(=S)Nc3ccccc3)cc2c1 (centres undefined),2,-2,19,5,nt
COc1ccc(N2C(=O)CSC2c2ccc([N+](=O)[O-])cc2)cc1 (centres undefined),nt,2,nt,nt,nt

# Screening data deposited in PubChem BioAssay by several laboratories.
